Reference: ChEMBL document CHEMBL1764997, “(Z)-3-butylidenephthalide from Ligusticum porteri , an α-glucosidase inhibitor” (J Nat Prod, 2011)
The source made the active and inactive calls. No cut-off for these calls is given here.

Key:
Mus musculus [1] = assay: Antidiabetic activity in streptozotocin-induced diabetic ICR mouse assessed as change in blood glucose level at 5 mg/kg after 0.5 hr by oral sucrose tolerance test (RVb= 56 %); type: functional
How it was run: (§1)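 NAD (40 mg/kg ip) then STZ (100 mg/kg ip, 15 min later) diabetic male ICR mice, glucose >140 mg/dL after 7 days. Animals fasted 12 h, dosed orally in 0.05% Tween 80/saline, and given oral sucrose 2 g/kg 30 min later.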

Mus musculus [2] = assay: Antidiabetic activity in streptozotocin-induced diabetic ICR mouse assessed as change in blood glucose level at 5 mg/kg after 2 hrs by oral sucrose tolerance test (RVb= -4.3 %); type: functional; how it was run: as §1
Mus musculus [3] = assay: Antidiabetic activity in streptozotocin-induced diabetic ICR mouse assessed as change in blood glucose level at 5 mg/kg after 1 hr by oral sucrose tolerance test (RVb= 11.4 %); type: functional; how it was run: as §1
Mus musculus [4] = species on record: Mus musculus; assay: Antidiabetic activity in streptozotocin-induced diabetic ICR mouse assessed as lowering of blood glucose level by oral sucrose tolerance test; type: functional, organism-based; how it was run: as §1
[5] = molecular target: Alpha-glucosidase MAL62 (Saccharomyces cerevisiae) (UniProt P07265); assay: Inhibition of yeast alpha-glucosidase assessed as inhibition of p-nitrophenyl-alpha-D-glucopyranoside substrate hydrolysis after 35 mins by spectroscopy
Mus musculus [6] = assay: Antidiabetic activity in streptozotocin-induced diabetic ICR mouse assessed as change in blood glucose level at 5 mg/kg after 1.5 hrs by oral sucrose tolerance test (RVb= 6.1 %); type: functional; how it was run: as §1
Rattus norvegicus [7] = assay: Hypoglycemic activity in rat assessed as increase in insulin concentration at 5 mg/kg, iv; type: functional, organism-based; set-up: dose 5 mg/kg
L6 = assay: Hypoglycemic activity in rat L6 myotubes assessed as increase in 2-deoxyglucose transport at 25 uM relative to control; type: functional
Mus musculus [8] = assay: Antihyperglycemic activity in po dosed diabetic KK-Ay mouse model; type: functional, organism-based
Rattus norvegicus [9] = assay: Hypoglycemic activity in rat assessed as decrease in plasma glucose at 5 mg/kg, iv; type: functional, organism-based; set-up: dose 5 mg/kg
Mus musculus [10] = assay: Antihyperglycemic activity in ICR mouse assessed as change in blood glucose level at 10 mg/kg after 0.5 hr by oral glucose tolerance test (RVb= 59 %); type: functional
Mus musculus [11] = assay: Antihyperglycemic activity in ICR mouse assessed as change in blood glucose level at 10 mg/kg after 2 hrs by oral glucose tolerance test (RVb= -12 %); type: functional
Mus musculus [12] = assay: Antidiabetic activity in streptozotocin-induced diabetic ICR mouse assessed as change in blood glucose level at 10 mg/kg after 0.5 hr by oral glucose tolerance test (RVb= 51.9 %); type: functional
Mus musculus [13] = assay: Antihyperglycemic activity in ICR mouse assessed as change in blood glucose level at 10 mg/kg after 1 hr by oral glucose tolerance test (RVb= 1.5 %); type: functional
Mus musculus [14] = assay: Antidiabetic activity in streptozotocin-induced diabetic ICR mouse assessed as change in blood glucose level at 10 mg/kg after 1 hr by oral glucose tolerance test (RVb= 10.3 %); type: functional
Mus musculus [15] = assay: Antidiabetic activity in streptozotocin-induced diabetic ICR mouse assessed as change in blood glucose level at 10 mg/kg after 2 hrs by oral glucose tolerance test (RVb= -12.9 %); type: functional
Mus musculus [16] = assay: Antihyperglycemic activity in ICR mouse assessed as change in blood glucose level at 10 mg/kg after 1.5 hrs by oral glucose tolerance test (RVb= 2.5 %); type: functional
Mus musculus [17] = assay: Antidiabetic activity in streptozotocin-induced diabetic ICR mouse assessed as change in blood glucose level at 10 mg/kg after 1.5 hrs by oral glucose tolerance test (RVb= 0.005 %); type: functional
Mus musculus [18] = assay: Antihyperglycemic activity in ICR mouse assessed as change in blood glucose level at 20 mg/kg after 1.5 hrs by oral glucose tolerance test (RVb= 2.5 %); type: functional
Mus musculus [19] = assay: Antidiabetic activity in streptozotocin-induced diabetic ICR mouse assessed as change in blood glucose level at 31.2 mg/kg after 1.5 hrs by oral glucose tolerance test (RVb= 0.005 %); type: functional
Mus musculus [20] = assay: Antidiabetic activity in streptozotocin-induced diabetic ICR mouse assessed as change in blood glucose level at 56.2 mg/kg after 1.5 hrs by oral glucose tolerance test (RVb= 0.005 %); type: functional
Mus musculus [21] = species on record: Mus musculus; assay: Antidiabetic activity in streptozotocin-induced diabetic ICR mouse assessed as decrease in blood glucose levels by oral glucose tolerance test
Mus musculus [22] = assay: Antihyperglycemic activity in ICR mouse assessed as change in blood glucose level at 20 mg/kg after 2 hrs by oral glucose tolerance test (RVb= -12 %); type: functional
Mus musculus [23] = assay: Antidiabetic activity in streptozotocin-induced diabetic ICR mouse assessed as change in blood glucose level at 31.2 mg/kg after 1 hr by oral glucose tolerance test (RVb= 10.3 %); type: functional
Mus musculus [24] = assay: Antidiabetic activity in streptozotocin-induced diabetic ICR mouse assessed as change in blood glucose level at 56.2 mg/kg after 0.5 hr by oral glucose tolerance test (RVb= 51.9 %); type: functional
Mus musculus [25] = assay: Antihyperglycemic activity in ICR mouse assessed as change in blood glucose level at 20 mg/kg after 0.5 hr by oral glucose tolerance test (RVb= 59 %); type: functional
Mus musculus [26] = assay: Antidiabetic activity in streptozotocin-induced diabetic ICR mouse assessed as change in blood glucose level at 31.2 mg/kg after 2 hrs by oral glucose tolerance test (RVb= -12.9 %); type: functional
Mus musculus [27] = assay: Antihyperglycemic activity in ICR mouse assessed as change in blood glucose level at 20 mg/kg after 1 hr by oral glucose tolerance test (RVb= 1.5 %); type: functional
Mus musculus [28] = assay: Antidiabetic activity in streptozotocin-induced diabetic ICR mouse assessed as change in blood glucose level at 31.2 mg/kg after 0.5 hr by oral glucose tolerance test (RVb= 51.9 %); type: functional
Mus musculus [29] = assay: Antidiabetic activity in streptozotocin-induced diabetic ICR mouse assessed as change in blood glucose level at 56.2 mg/kg after 2 hrs by oral glucose tolerance test (RVb= -12.9 %); type: functional
Mus musculus [30] = assay: Antidiabetic activity in streptozotocin-induced diabetic ICR mouse assessed as change in blood glucose level at 56.2 mg/kg after 1 hr by oral glucose tolerance test (RVb= 10.3 %); type: functional

Sequence of Alpha-glucosidase MAL62 (Saccharomyces cerevisiae) (P07265 whole entry): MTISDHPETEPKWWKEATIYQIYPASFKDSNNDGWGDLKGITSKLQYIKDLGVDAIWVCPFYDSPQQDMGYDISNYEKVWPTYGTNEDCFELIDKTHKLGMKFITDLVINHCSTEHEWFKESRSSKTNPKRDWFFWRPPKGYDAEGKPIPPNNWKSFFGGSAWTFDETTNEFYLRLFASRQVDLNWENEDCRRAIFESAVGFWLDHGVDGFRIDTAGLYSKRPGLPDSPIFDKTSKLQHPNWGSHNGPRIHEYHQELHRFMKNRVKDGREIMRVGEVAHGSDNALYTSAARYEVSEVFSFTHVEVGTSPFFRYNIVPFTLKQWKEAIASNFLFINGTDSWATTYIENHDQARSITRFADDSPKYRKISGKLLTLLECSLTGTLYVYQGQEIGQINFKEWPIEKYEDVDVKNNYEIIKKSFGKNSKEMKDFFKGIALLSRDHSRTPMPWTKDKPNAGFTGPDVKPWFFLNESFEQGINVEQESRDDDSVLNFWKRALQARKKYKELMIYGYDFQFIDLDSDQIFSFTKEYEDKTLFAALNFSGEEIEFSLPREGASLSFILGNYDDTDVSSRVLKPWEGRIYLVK

Compound: C[C@H]1O[C@H](O[C@H]2[C@H](O)[C@@H](O)[C@@H](O[C@H]3[C@H](O)[C@@H](O)C(O)O[C@@H]3CO)O[C@@H]2CO)[C@H](O)[C@@H](O)[C@@H]1N[C@H]1C=C(CO)[C@@H](O)[C@H](O)[C@H]1O (stereo partly specified) [ACARBOSE]
- Activity (Mus musculus [1]): -0.4%
- Activity (Mus musculus [2]): 6.8%
- Activity (Mus musculus [3]): 0.5%
- Activity (Mus musculus [4]): Active
- Activity [5]: Dose-dependent effect
- Activity (Mus musculus [6]): 6.2%

Compound: COc1cc(/C=C/C(=O)O)ccc1O [FERULATE]
- Activity (Rattus norvegicus [7]): Active
- fold change (FC) (L6): 2.98
- Activity (Mus musculus [8]): Active
- Activity (Rattus norvegicus [9]): Active
- Activity [5]: inactive

Compound: COc1ccc(Cl)cc1C(=O)NCCc1ccc(S(=O)(=O)NC(=O)NC2CCCCC2)cc1 [GLYBURIDE]
- Activity (Mus musculus [10]): -42%
- Activity (Mus musculus [11]): -68%
- Activity (Mus musculus [12]): 42%
- Activity (Mus musculus [13]): -65%
- Activity (Mus musculus [14]): 3.8%
- Activity (Mus musculus [15]): -21.5%
- Activity (Mus musculus [16]): -69%
- Activity (Mus musculus [17]): -10%

Compound: CCC/C=C1\OC(=O)C2=C1CCC=C2 [LIGUSTILIDE]
- Activity (Mus musculus [18]): -3.5%
- Activity (Mus musculus [10]): 42%
- Activity (Mus musculus [19]): -12%
- Activity (Mus musculus [11]): -8%
- Activity (Mus musculus [20]): 2.1%
- Activity (Mus musculus [12]): 13%
- Activity (Mus musculus [21]): Dose-dependent effect
- Activity (Mus musculus [22]): -16%
- Activity (Mus musculus [13]): 25%
- Activity (Mus musculus [23]): -6.3%
- Activity (Mus musculus [24]): 25%
- Activity (Mus musculus [25]): 40%
- Activity (Mus musculus [26]): -10%
- Activity (Mus musculus [27]): 14%
- Activity (Mus musculus [28]): 17%
- Activity (Mus musculus [29]): 6.5%
- Activity (Mus musculus [30]): 17.1%
- Activity (Mus musculus [14]): -14%
- Activity (Mus musculus [15]): -15.6%
- Activity (Mus musculus [16]): 7%
- Activity [5]: inactive
- Activity (Mus musculus [17]): -19%
